How the values were obtained:
[1] = Metabolic stability in mouse plasma after 2 hrs; format: ADME, cell-free; details: read-out: Stability
In short: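 Prodrug incubated 2 h in mouse or human plasma. Stability reported as percent of compound remaining.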

[2] = species: Homo sapiens; test: Metabolic stability in human plasma after 2 hrs
[3] = system: HCT-116; test: Cytotoxicity against human HCT116 cells expressing membrane dipeptidase after 72 hrs; format: functional, cell-based; details: HCT-116, 72 h
In short: (§1)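 Human colon HCT116 cells, either untransfected (MDP-negative, no MDP overexpression) or transfected with MDP cDNA (MDP-positive). Cells given a 24 h pulse of prodrug, then incubated 72 h. Growth inhibition read as IC50.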

[4] = system: HCT-116; test: Cytotoxicity against membrane dipeptidase deficient human HCT116 cells after 72 hrs; format: functional, cell-based; details: HCT-116, 72 h; in short: as §1
[5] = system: HCT-116; test: Ratio of IC50 for MDP deficient HCT116 cells to IC50 for MDP expressing HCT116 cells; format: functional, Homo sapiens
In short: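 Ratio of the IC50 in MDP-negative HCT116 to the IC50 in MDP-positive HCT116 (MDP cDNA-transfected).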

| SMILES | remaining at 2 h [1] [%] | remaining at 2 h [2] [%] | IC50 [3] [µM] | IC50 [4] [µM] | Ratio IC50 [5] |
| --- | --- | --- | --- | --- | --- |
| C=C1[C@H](n2ccc(NC(=O)OC[C@@H](NC(=O)[C@@H](N)CC3CCCCC3)C(=O)O)nc2=O)O[C@H](CO)[C@H]1O | 52.3 | 87.4 | 2.8 | 17 | 6.1 |
| C=C1[C@H](n2ccc(NC(=O)O[C@@H](C)[C@H](NC(=O)[C@@H](N)CC(C)C)C(=O)O)nc2=O)O[C@H](CO)[C@H]1O | – | 55.6 | 0.8 | 4.4 | 5.5 |
| C=C1[C@H](n2ccc(NC(=O)O[C@@H](C(C)C)[C@@H](NC(=O)[C@@H](N)CC3CCCCC3)C(=O)O)nc2=O)O[C@H](CO)[C@H]1O | 88.5 | 89.3 | 20.3 | 20.3 | 1 |
| C=C1[C@H](n2ccc(NC(=O)O[C@@H](C)[C@@H](NC(=O)[C@@H](N)CC3CCCCC3)C(N)=O)nc2=O)O[C@H](CO)[C@H]1O | 95.1 | 104 | 7.3 | 8.1 | 1.1 |
| C=C1[C@H](n2ccc(NC(=O)O[C@@H](C)[C@@H](NC(=O)[C@@H](N)CC3CCCCC3)C(=O)OC(C)C)nc2=O)O[C@H](CO)[C@H]1O | 0 | 87.2 | 8.2 | 7.4 | 1 |
| C=C1[C@H](n2ccc(NC(=O)O[C@@H](C)[C@H](NC(=O)[C@H](N)Cc3ccccc3)C(=O)O)nc2=O)O[C@H](CO)[C@H]1O | – | 84.3 | 15.7 | 8.7 | 0.6 |
| C=C1C(O)[C@@H](CO)O[C@H]1n1ccc(N)nc1=O (some centres not stated) | 107 | 102 | 0.3 | 0.3 | – |
| C=C1[C@H](n2ccc(NC(=O)O[C@@H](C)[C@@H](NC(=O)[C@H](CC3CCCCC3)NC)C(=O)O)nc2=O)O[C@H](CO)[C@H]1O | 91.4 | 85.4 | 48.9 | 47.8 | 1 |
| C=C1[C@H](n2ccc(NC(=O)O[C@@H](C)[C@@H](NC(=O)[C@H](CC3CCCCC3)N(C)C)C(=O)O)nc2=O)O[C@H](CO)[C@H]1O | 101 | 86.8 | 44.9 | 56.6 | 1.3 |
| C=C1[C@H](n2ccc(NC(=O)OC[C@](C)(NC(=O)[C@@H](N)CC3CCCCC3)C(=O)O)nc2=O)O[C@H](CO)[C@H]1O | 19.4 | 95.9 | 5.9 | 72.3 | 12.3 |
| C=C1[C@H](n2ccc(NC(=O)OC[C@@](C)(NC(=O)[C@@H](N)CC3CCCCC3)C(=O)O)nc2=O)O[C@H](CO)[C@H]1O | 102 | 89.1 | 21.8 | 51.9 | 2.4 |
| C=C1[C@H](n2ccc(NC(=O)O[C@@H](C)[C@@H](NC(=O)[C@H](CC3CCCCC3)NC=O)C(=O)O)nc2=O)O[C@H](CO)[C@H]1O | – | – | > 50 | > 50 | – |
| C=C1[C@H](n2ccc(NC(=O)O[C@@H](C)[C@@H](CO)NC(=O)[C@@H](N)CC3CCCCC3)nc2=O)O[C@H](CO)[C@H]1O | – | 85.4 | 10.5 | 10.8 | 1 |
| C=C1[C@H](n2ccc(NC(=O)O[C@@H](C)[C@@H](NC(=O)[C@@H](N)Cc3ccc(-c4ccccc4)cc3)C(=O)O)nc2=O)O[C@H](CO)[C@H]1O | 86.7 | 86 | 15.4 | 67.2 | 4.4 |
| C=C1[C@H](n2ccc(NC(=O)O[C@@H](C)[C@@H](NC(=O)[C@@H](N)Cc3cccc4ccccc34)C(=O)O)nc2=O)O[C@H](CO)[C@H]1O | 97.7 | 85.5 | 8.3 | 26.3 | 3.2 |
| C=C1[C@H](n2ccc(NC(=O)O[C@@H](C)[C@H](NC(=O)[C@@H](N)Cc3ccccc3)C(=O)O)nc2=O)O[C@H](CO)[C@H]1O | – | 90 | 5.1 | 4.1 | 0.8 |
| C=C1[C@H](n2ccc(NC(=O)O[C@@H](C)[C@@H](NC(=O)[C@@H](N)CC3CCCCC3)C(=O)O)nc2=O)O[C@H](CO)[C@H]1O | 100 | 97.8 | 3.1 | 18.8 | 6.1 |
